In ChEMBL document CHEMBL1137679, “Synthesis and antibacterial activity of some new 2,3-dimethoxy-3-hydroxy-2-(1-phenyl-3-aryl-4-pyrazolyl)chromanones” (2009):
Values after ≈ are worked out from the molar mass of the structure shown. Active and inactive are the calls of the source. The calls are words filed in the database; no cut-off is given here.

Experiments:
Assay type in all cases: functional
Staphylococcus aureus [1] = assay: Antimicrobial activity against Staphylococcus aureus MTCC 3160 at 1 mg/ml after 24 hrs by agar diffusion assay; settings: MTCC 3160, 24 h, read-out: DIZ
Outline: (§1)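 Agar well diffusion. 24-h cultures adjusted to 0.5 McFarland (1.5 × 10⁸ CFU/ml), mixed into molten cooled Mueller-Hinton agar (pH 7.4) and poured. 6 mm wells punched, each loaded with 50 µl of 1 mg/ml DMSO solution. DMSO as negative control, antibiotics as positive controls. Plates incubated 35 °C for 24 h. Mean of three replicates.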

[2] = system: Salmonella enterica subsp. enterica serovar Typhi str. CT18; assay: Antimicrobial activity against Salmonella typhi MTCC 733 after 24 hrs by agar dilution assay; settings: MTCC 733, 24 h
Bacillus pumilus [3] = assay: Antimicrobial activity against Bacillus pumilus MTCC 1456 at 1 mg/ml after 24 hrs by agar diffusion assay; settings: for zone of inhibition at 1000 µg/mL: MTCC 1456, 24 h, read-out: DIZ; outline: as §1
[4] = system: Staphylococcus epidermidis; assay: Antimicrobial activity against Staphylococcus epidermidis MTCC 2639 at 1 mg/ml after 24 hrs by agar diffusion assay; settings: for zone of inhibition at 1000 µg/mL: MTCC 2639, 24 h, read-out: DIZ; outline: as §1
Bacillus pumilus [5] = assay: Antimicrobial activity against Bacillus pumilus MTCC 1456 after 24 hrs by agar dilution assay; settings: MTCC 1456, 24 h
Outline: (§2)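 Agar dilution MIC following NCCLS. Cultures streaked on soyabean casein digest agar overnight at 37 °C, suspended to 0.5 McFarland, then diluted 10-fold (1.2 × 10⁷ CFU/ml). DMSO stocks diluted and added to molten Mueller-Hinton agar, final concentrations 64 down to 0.12 by twofold steps. Plates surface-inoculated, incubated 35 °C for 24 h. MIC is lowest concentration with no visible growth.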

Staphylococcus aureus [6] = assay: Antimicrobial activity against Staphylococcus aureus MTCC 3160 after 24 hrs by agar dilution assay; settings: MTCC 3160, 24 h; outline: as §2
Pseudomonas aeruginosa [7] = assay: Antimicrobial activity against Pseudomonas aeruginosa MTCC 3541 at 1 mg/ml after 24 hrs by agar diffusion assay; settings: for zone of inhibition at 1000 µg/mL: MTCC 3541, 24 h, read-out: DIZ; outline: as §1
[8] = system: Staphylococcus epidermidis; assay: Antimicrobial activity against Staphylococcus epidermidis MTCC 2639 after 24 hrs by agar dilution assay; settings: MTCC 2639, 24 h; outline: as §2
[9] = system: Salmonella enterica subsp. enterica serovar Typhi str. CT18; assay: Antimicrobial activity against Salmonella typhi MTCC 733 at 1 mg/ml after 24 hrs by agar diffusion assay; settings: for zone of inhibition at 1000 µg/mL: MTCC 733, 24 h, read-out: DIZ
Outline: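 Well diffusion in MHA (pH 7.4) seeded with 24-h culture adjusted to 0.5 McFarland (1.5 × 10⁸ CFU/ml). Wells of 6 mm received 50 µl of 1 mg/ml DMSO solution; DMSO served as negative control. Incubated 35 °C, 24 h. Mean of three replicates.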

Pseudomonas aeruginosa [10] = assay: Antimicrobial activity against Pseudomonas aeruginosa MTCC 3541 after 24 hrs by agar dilution assay; settings: MTCC 3541, 24 h; outline: as §2

Structure (SMILES) | zone of inhibition at 1000 µg/mL (Staphylococcus aureus [1]) [mm] | MIC [2] [µg/mL] | diameter of the inhibition zone (DIZ) (Bacillus pumilus [3]) | zone of inhibition at 1000 µg/mL [4] [mm] | MIC (Bacillus pumilus [5]) [µg/mL] | MIC (Staphylococcus aureus [6]) [µg/mL] | diameter of the inhibition zone (DIZ) (Pseudomonas aeruginosa [7]) | MIC [8] [µg/mL] | diameter of the inhibition zone (DIZ) [9] | MIC (Pseudomonas aeruginosa [10]) [µg/mL] | zone of inhibition at 1000 µg/mL (Bacillus pumilus [3]) [mm] | zone of inhibition at 1000 µg/mL (Pseudomonas aeruginosa [7]) [mm] | zone of inhibition at 1000 µg/mL [9] [mm] | diameter of the inhibition zone (DIZ) [4]
COC1(O)C(=O)c2ccccc2OC1(OC)c1cn(-c2ccccc2)nc1-c1ccc(C)cc1 (centres undefined) | 16.1 | > 64 | inactive | 12.6 | > 64 | 32 (≈ 70.1 µM) | inactive | 64 (≈ 140 µM) | inactive | > 64 |  |  |  | 
CC(=O)NC[C@H]1CN(c2ccc(N3CCOCC3)c(F)c2)C(=O)O1 [LINEZOLID] |  | 8 (≈ 23.7 µM) |  |  | 4 (≈ 11.9 µM) |  |  | < 16 |  | < 16 |  |  |  | 
COC1(O)C(=O)c2ccccc2OC1(OC)c1cn(-c2ccccc2)nc1-c1ccc(F)cc1 (centres undefined) | 23 | 8 (≈ 17.4 µM) |  | 12.1 | 64 (≈ 139 µM) | 4 (≈ 8.69 µM) |  | 64 (≈ 139 µM) |  | 8 (≈ 17.4 µM) | 10.1 | 22.2 | 18.2 | 
COC1(O)C(=O)c2ccccc2OC1(OC)c1cn(-c2ccccc2)nc1-c1ccc(Cl)cc1 (centres undefined) | 20.4 | > 64 | inactive | 16.7 | > 64 | 8 (≈ 16.8 µM) |  | 16 (≈ 33.5 µM) | inactive | 32 (≈ 67.1 µM) |  | 14.7 |  | 
N[C@@H](C(=O)N[C@@H]1C(=O)N2C(C(=O)O)=C(Cl)CS[C@H]12)c1ccccc1 [CEFACLOR ANHYDROUS] |  | 8 (≈ 21.8 µM) |  |  | 8 (≈ 21.8 µM) | 2 (≈ 5.44 µM) |  | 2 (≈ 5.44 µM) |  | < 16 |  |  |  | 
COC1(O)C(=O)c2ccccc2OC1(OC)c1cn(-c2ccccc2)nc1-c1ccc([N+](=O)[O-])cc1 (centres undefined) | 26 | 8 (≈ 16.4 µM) |  | 18.5 | 32 (≈ 65.6 µM) | 2 (≈ 4.1 µM) |  | 8 (≈ 16.4 µM) |  | 16 (≈ 32.8 µM) | 15.8 | 16.6 | 20.6 | 
CO/N=C(\C(=O)N[C@@H]1C(=O)N2C(C(=O)OC(C)OC(C)=O)=C(COC(N)=O)CS[C@H]12)c1ccco1 (some centres undefined) [CEFUROXIME AXETIL] |  | 8 (≈ 15.7 µM) |  |  | > 16 | 8 (≈ 15.7 µM) |  | 8 (≈ 15.7 µM) |  | > 16 |  |  |  | 
COC1(O)C(=O)c2ccccc2OC1(OC)c1cn(-c2ccccc2)nc1-c1ccc(Br)cc1 (centres undefined) | 10.3 | > 64 | inactive |  | > 64 | 64 (≈ 123 µM) | inactive | > 64 | inactive | > 64 |  |  |  | inactive
COc1ccc(-c2nn(-c3ccccc3)cc2C2(OC)Oc3ccccc3C(=O)C2(O)OC)cc1 (centres undefined) | 18 | > 64 | inactive |  | > 64 | 16 (≈ 33.9 µM) | inactive | > 64 | inactive | > 64 |  |  |  | inactive
COC1(O)C(=O)c2ccccc2OC1(OC)c1cn(-c2ccccc2)nc1-c1ccccc1 (centres undefined) | 18.1 | > 64 | inactive |  | > 64 | 16 (≈ 36.2 µM) | inactive | > 64 | inactive | > 64 |  |  |  | inactive
